# Results as given in ChEMBL document CHEMBL4266056, “Discovery and Pharmacology of a Novel Somatostatin Subtype 5 (SSTR5) Antagonist: Synergy with DPP-4 Inhibition” (ACS Med Chem Lett, 2018).
# Activity calls are given as the source filed them. The rule behind the calls is not given here.
# Key:
# Mus musculus [1] = experiment: Antidiabetic activity in HFD fed C57BL/6N mouse assessed as decrease in blood glucose AUC at 0.1 mg/kg administered as single oral dose pretreated for 60 mins followed by glucose challenge measured after 120 mins by OGTT; assay type: functional; set-up: scale not given: the % may be the effect or the level left
# Summary of the method: (§1)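 Oral dose titration (0.03-3 mg/kg) in HFD-fed mice, n=8. Dosing was followed by an oral glucose tolerance test. Net blood glucose AUC was expressed as % reduction versus vehicle, with P values versus vehicle.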
# [2] = target: Voltage-dependent L-type calcium channel subunit alpha-1C (Homo sapiens, UniProt Q13936); experiment: Inhibition of Cav1.2 (unknown origin)
# Cytochrome P450 2C9 = Cytochrome P450 2C9 (Homo sapiens, UniProt P11712); experiment: Inhibition of human CYP2C9; assay type: ADME
# [3] = Half life in rhesus monkey at […], iv or 1 mg/kg, po; assay type: ADME, organism-based, Macaca mulatta; conditions: in vivo
# Pancreatic islet [4] = experiment: Induction of SST-14 secretion in human pancreatic islets in presence of glucose by ELISA; assay type: functional, cell-based
# Summary of the method: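 In the same human islet incubations, SST-14 and glucagon secretion were monitored alongside insulin.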
# [5] = Unbound plasma concentration in C57BL/6N mouse plasma at 0.1 mg/kg, po measured at 3 hrs; assay type: ADME, organism-based; conditions: in vivo
# [6] = Drug uptake in C57BL/6N mouse whole blood at 3 mg/kg, po measured at 3 hrs; assay type: ADME, organism-based; conditions: read-out: Drug uptake
# Summary of the method: (§2)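 Whole-blood compound exposure was measured 3 h after oral dosing (0.03-3 mg/kg) in HFD mice run through the OGTT dose titration. Unbound levels were derived using the plasma free fraction.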
# [7] = Oral bioavailability in rhesus monkey at 1 mg/kg; assay type: ADME, organism-based, Macaca mulatta; conditions: in vivo
# Pancreatic islet [8] = experiment: Induction of glucose-dependent insulin secretion in human pancreatic islets at 0.5 and 5 uM preincubated for 30 mins with glucose followed by compound addition measured after 60 mins by ELISA
# [9] = Solubility of the compound in 10% tween formulation; assay type: physicochemical
# [10] = Oral bioavailability in rat at 2 mg/kg; assay type: ADME, organism-based; conditions: in vivo
# Summary of the method: (§3)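 Rat pharmacokinetics after separate intravenous (1 mg/kg) and oral (2 mg/kg) dosing. Clearance is reported in mL/kg/min and half-life in hours. Oral bioavailability is given as F (%).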
# [11] = Fraction unbound in rat plasma at 0.1 uM using [3H]-labeled compound; assay type: ADME, cell-free
# Cytochrome P450 2D6 = Cytochrome P450 2D6 (Homo sapiens, UniProt P10635); experiment: Inhibition of human CYP2D6; assay type: ADME
# [12] = Clearance in dog at […], iv or 1 mg/kg, po; assay type: ADME, organism-based, Canis lupus familiaris; conditions: in vivo
# Mus musculus [13] = experiment: Induction of hypoglycemia in C57BL/6N mouse assessed as decrease in basal blood glucose levels at 3 to 30 mg/kg, po measured over 5 hrs; assay type: organism-based; conditions: in vivo
# [14] = target: Voltage-gated inwardly rectifying potassium channel KCNH2 (Homo sapiens, UniProt Q12809); experiment: Inhibition of MK-499 binding to human ERG
# Cytochrome P450 3A4 = Cytochrome P450 3A4 (Homo sapiens, UniProt P08684); experiment: Inhibition of human CYP3A4; assay type: ADME
# [15] = target: Somatostatin receptor type 4 (Homo sapiens, UniProt P31391); experiment: Antagonist activity at human SSTR4 expressed in CHO-K1 cell membranes; assay type: functional, cell-based
# Summary of the method: (§4)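 Counter-screen by filtration membrane binding: competitive displacement of radiolabeled SST-28 from cell membranes expressing human SSTR1, SSTR2, SSTR3 or SSTR4. The IC50 is the mean of at least duplicate experiments within a maximal threefold range.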
# Mus musculus [16] = experiment: Antidiabetic activity in HFD fed SSTR5 knock-out C57BL/6N mouse assessed as decrease in blood glucose AUC at 0.03 to 3 mg/kg administered as single oral dose pretreated for 60 mins followed by glucose challenge measured after 120 mins by OGTT; assay type: functional, organism-based
# [17] = Volume of distribution in dog at […], iv or 1 mg/kg, po; assay type: ADME, organism-based, Canis lupus familiaris; conditions: in vivo
# [18] = Fraction unbound in rhesus monkey plasma at 0.1 uM using [3H]-labeled compound; assay type: ADME, cell-free, Macaca mulatta
# [19] = Clearance in rhesus monkey at […], iv or 1 mg/kg, po; assay type: ADME, organism-based, Macaca mulatta; conditions: in vivo
# [20] = target: Somatostatin receptor type 3 (Homo sapiens, UniProt P32745); experiment: Antagonist activity at human SSTR3 expressed in CHO-K1 cell membranes; assay type: functional, cell-based; summary of the method: as §4
# Mus musculus [21] = experiment: Antidiabetic activity in HFD fed C57BL/6N mouse assessed as decrease in blood glucose AUC administered as single oral dose pretreated for 60 mins followed by glucose challenge measured after 120 mins by OGTT; conditions: read-out: MED
# [22] = target: Sodium channel protein type 5 subunit alpha (Homo sapiens, UniProt Q14524); experiment: Inhibition of Nav1.5 (unknown origin)
# [23] = Drug uptake in C57BL/6N mouse whole blood at 0.3 mg/kg, po measured at 3 hrs; assay type: ADME, organism-based; conditions: read-out: Drug uptake; summary of the method: as §2
# Mus musculus [24] = experiment: Antidiabetic activity in HFD fed C57BL/6N mouse assessed as increase in circulating total GLP-1 levels at 10 mg/kg, po pretreated for 60 mins measured 5 mins post glucose challenge by OGTT; assay type: functional, organism-based
# Summary of the method: (§5)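 The SSTR5 antagonist was given orally at 10 mg/kg, alone or combined with des-fluoro sitagliptin at 10 mg/kg, ahead of an oral glucose challenge. Blood was sampled 5 min after glucose for circulating total GLP-1, active GLP-1[7-36] amide and plasma insulin.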
# [25] = Clearance in rat at 1 mg/kg, iv or 2 mg/kg, po; assay type: ADME, organism-based; conditions: in vivo; summary of the method: as §3
# [26] = target: T1, Prostaglandin D2 receptor (Homo sapiens, UniProt Q13258); experiment: Inhibition of prostanoid DP receptor (unknown origin)
# T1 sequence (Q13258 whole entry): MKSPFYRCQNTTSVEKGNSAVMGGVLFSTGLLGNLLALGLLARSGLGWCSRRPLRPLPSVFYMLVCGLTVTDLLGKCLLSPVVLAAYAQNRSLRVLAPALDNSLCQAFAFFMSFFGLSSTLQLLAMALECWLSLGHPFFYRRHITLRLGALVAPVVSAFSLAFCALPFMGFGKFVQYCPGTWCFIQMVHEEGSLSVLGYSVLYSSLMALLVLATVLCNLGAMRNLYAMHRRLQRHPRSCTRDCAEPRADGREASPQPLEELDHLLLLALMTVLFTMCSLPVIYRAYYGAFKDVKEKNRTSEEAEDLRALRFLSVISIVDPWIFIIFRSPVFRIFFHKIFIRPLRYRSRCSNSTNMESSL
# [27] = Unbound plasma concentration in C57BL/6N mouse plasma at 3 mg/kg, po measured at 3 hrs; assay type: ADME, organism-based; conditions: in vivo
# Mus musculus [28] = experiment: Antidiabetic activity in HFD fed C57BL/6N mouse assessed as decrease in blood glucose AUC at 1 mg/kg administered as single oral dose pretreated for 60 mins followed by glucose challenge measured after 120 mins by OGTT; assay type: functional; set-up: scale not given: the % may be the effect or the level left; summary of the method: as §1
# Mus musculus [29] = experiment: Antidiabetic activity in HFD fed C57BL/6N mouse assessed as increase in circulating active GLP-1 levels at 10 mg/kg, po pretreated for 60 mins measured 5 mins post glucose challenge by OGTT; assay type: functional, organism-based; summary of the method: as §5
# [30] = Aqueous solubility of the compound in neutral solution; assay type: physicochemical
# [31] = Drug uptake in C57BL/6N mouse whole blood at 0.1 mg/kg, po measured at 3 hrs; assay type: ADME, organism-based; conditions: read-out: Drug uptake; summary of the method: as §2
# [32] = Unbound plasma concentration in C57BL/6N mouse plasma at 1 mg/kg, po measured at 3 hrs; assay type: ADME, organism-based; conditions: in vivo
# Voltage-gated inwardly rectifying potassium channel KCNH2, sequence (Q12809 whole entry): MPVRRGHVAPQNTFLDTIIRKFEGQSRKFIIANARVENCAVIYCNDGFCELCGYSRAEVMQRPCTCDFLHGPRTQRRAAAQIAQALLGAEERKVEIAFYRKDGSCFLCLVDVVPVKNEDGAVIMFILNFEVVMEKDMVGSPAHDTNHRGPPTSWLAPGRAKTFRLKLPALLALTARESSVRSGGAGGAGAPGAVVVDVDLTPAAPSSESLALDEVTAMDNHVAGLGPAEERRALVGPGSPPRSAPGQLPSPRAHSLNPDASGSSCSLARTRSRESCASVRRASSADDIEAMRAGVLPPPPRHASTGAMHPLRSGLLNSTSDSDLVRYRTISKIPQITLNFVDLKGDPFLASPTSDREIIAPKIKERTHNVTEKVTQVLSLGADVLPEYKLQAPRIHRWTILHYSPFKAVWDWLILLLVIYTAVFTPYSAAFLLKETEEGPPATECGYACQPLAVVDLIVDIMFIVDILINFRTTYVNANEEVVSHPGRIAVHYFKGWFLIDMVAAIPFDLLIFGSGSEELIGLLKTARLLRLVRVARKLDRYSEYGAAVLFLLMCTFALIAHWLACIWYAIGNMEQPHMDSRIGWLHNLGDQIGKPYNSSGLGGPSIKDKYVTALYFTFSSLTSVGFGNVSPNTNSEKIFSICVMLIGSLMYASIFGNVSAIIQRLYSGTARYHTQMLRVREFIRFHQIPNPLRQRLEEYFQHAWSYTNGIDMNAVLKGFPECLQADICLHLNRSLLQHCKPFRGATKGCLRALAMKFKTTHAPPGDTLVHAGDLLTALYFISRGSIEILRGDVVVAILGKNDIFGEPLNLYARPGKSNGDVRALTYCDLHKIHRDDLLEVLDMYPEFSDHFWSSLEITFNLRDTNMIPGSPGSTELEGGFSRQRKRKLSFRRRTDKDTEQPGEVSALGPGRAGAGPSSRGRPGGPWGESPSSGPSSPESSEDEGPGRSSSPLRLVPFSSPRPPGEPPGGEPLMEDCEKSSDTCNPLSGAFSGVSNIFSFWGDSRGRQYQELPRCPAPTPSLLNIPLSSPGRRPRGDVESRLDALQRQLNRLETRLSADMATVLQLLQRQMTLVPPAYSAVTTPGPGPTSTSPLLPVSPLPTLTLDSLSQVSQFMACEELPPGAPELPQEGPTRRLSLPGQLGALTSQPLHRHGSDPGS
# Cytochrome P450 2C9, sequence (P11712 whole entry): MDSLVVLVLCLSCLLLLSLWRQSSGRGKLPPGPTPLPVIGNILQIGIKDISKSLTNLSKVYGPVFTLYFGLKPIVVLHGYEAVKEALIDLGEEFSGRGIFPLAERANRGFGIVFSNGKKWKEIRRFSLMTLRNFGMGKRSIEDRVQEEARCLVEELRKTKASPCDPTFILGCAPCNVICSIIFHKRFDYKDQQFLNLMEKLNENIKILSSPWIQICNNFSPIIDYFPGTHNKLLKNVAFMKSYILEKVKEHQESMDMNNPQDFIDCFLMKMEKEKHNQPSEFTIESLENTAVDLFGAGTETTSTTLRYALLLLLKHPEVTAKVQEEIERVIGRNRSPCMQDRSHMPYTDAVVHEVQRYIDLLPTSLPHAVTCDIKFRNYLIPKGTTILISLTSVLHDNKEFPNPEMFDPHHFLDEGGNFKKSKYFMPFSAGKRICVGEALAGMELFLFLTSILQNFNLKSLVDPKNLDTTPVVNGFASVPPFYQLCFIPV
# Cytochrome P450 3A4, sequence (P08684 whole entry): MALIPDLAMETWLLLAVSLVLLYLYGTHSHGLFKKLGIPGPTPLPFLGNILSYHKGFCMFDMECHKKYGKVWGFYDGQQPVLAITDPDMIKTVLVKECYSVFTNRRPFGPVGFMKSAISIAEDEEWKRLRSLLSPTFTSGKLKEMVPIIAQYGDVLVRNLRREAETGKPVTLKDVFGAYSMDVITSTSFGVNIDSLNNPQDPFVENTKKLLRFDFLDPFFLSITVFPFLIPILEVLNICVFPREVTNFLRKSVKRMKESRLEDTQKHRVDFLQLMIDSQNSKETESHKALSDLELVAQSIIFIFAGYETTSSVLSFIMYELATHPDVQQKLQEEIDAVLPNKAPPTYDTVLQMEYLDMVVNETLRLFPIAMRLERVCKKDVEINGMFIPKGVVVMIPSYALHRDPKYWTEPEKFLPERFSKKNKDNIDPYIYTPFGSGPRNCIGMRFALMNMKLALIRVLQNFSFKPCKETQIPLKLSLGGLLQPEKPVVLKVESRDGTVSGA
# Somatostatin receptor type 3, sequence (P32745 whole entry): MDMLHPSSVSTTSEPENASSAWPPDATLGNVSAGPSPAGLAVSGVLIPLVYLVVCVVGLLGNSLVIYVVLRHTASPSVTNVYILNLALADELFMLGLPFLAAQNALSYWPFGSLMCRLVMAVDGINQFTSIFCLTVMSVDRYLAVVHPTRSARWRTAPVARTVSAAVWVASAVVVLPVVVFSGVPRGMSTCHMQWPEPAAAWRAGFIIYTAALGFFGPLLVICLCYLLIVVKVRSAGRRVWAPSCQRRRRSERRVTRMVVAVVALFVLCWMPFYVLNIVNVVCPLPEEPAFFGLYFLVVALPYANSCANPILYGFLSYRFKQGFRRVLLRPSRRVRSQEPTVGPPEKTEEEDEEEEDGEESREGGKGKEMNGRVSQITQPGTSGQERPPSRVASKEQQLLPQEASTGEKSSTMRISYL
# Somatostatin receptor type 4, sequence (P31391 whole entry): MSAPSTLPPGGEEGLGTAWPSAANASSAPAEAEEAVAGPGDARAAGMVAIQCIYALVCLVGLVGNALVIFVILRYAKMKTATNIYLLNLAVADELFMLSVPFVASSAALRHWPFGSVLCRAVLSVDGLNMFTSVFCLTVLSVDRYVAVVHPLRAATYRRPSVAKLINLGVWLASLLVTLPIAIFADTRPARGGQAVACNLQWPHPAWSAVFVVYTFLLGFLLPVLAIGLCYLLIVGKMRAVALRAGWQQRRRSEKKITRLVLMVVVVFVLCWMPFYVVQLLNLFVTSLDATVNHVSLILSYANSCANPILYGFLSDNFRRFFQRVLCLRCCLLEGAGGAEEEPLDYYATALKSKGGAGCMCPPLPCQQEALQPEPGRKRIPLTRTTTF
# Cytochrome P450 2D6, sequence (P10635 whole entry): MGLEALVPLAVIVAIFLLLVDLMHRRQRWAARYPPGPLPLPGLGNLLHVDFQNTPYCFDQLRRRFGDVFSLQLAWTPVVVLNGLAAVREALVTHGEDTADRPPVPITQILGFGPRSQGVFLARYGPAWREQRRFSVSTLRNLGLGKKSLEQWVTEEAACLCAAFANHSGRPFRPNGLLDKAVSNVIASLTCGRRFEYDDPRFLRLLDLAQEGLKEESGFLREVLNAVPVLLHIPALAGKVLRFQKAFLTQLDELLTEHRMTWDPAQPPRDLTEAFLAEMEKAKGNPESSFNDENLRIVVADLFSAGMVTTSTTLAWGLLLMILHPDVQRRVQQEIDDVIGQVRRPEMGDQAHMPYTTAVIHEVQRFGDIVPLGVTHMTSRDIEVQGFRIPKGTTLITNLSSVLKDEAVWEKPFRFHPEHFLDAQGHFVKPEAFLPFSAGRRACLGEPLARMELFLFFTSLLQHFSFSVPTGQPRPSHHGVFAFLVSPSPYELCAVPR
compound,measurement,setting,value
CCOc1cc(CN2CCC3(CC2)CC(=O)N(c2ccc(C(=O)O)cc2)C3)cc(OCC)c1-c1ccc(F)cc1.O=C(O)C(F)(F)F,Activity,Mus musculus [1],58%
same,IC50,[2],> 15 µM
same,IC50,Cytochrome P450 2C9,> 50 µM
same,half-life,[3],120 min
same,Activity,Pancreatic islet [4],inactive
same,Cp(f),[5],0.5 nM
same,concentration at 3 h,[6],351 nM
same,bioavailability,[7],40%
same,Activity,Pancreatic islet [8],Active
same,solubility,[9],5300 µg/mL
same,bioavailability,[10],41%
same,Fu,[11],5.7%
same,IC50,Cytochrome P450 2D6,> 50 µM
same,clearance,[12],2.2 mL/min/kg
same,Activity,Mus musculus [13],Non-Toxic
same,IC50,[14],45 µM
same,IC50,Cytochrome P450 3A4,> 50 µM
same,IC50,[15],> 10 µM
same,Activity,Mus musculus [16],inactive
same,Vd,[17],2.82 L/kg
same,Fu,[18],5.4%
same,clearance,[19],11.8 mL/min/kg
same,IC50,[20],> 10 µM
same,minimal effective dose,Mus musculus [21],0.1 mg/kg
same,IC50,[22],> 15 µM
same,concentration at 3 h,[23],34 nM
same,Activity,Mus musculus [24],Active
same,clearance,[25],15.2 mL/min/kg
same,IC50,[26],3 µM
same,Cp(f),[27],16.1 nM
same,Activity,Mus musculus [28],74%
same,Activity,Mus musculus [29],Active
same,solubility,[30],300 µg/mL
same,concentration at 3 h,[31],11 nM
same,Cp(f),[32],6 nM
